Screens: PubChem, The Scripps Research Institute Molecular Screening Center
Hits are enriched below; roughly 3.3% of the tested compounds scored in any of these assays.
PRMT1 inh – PRMT1 methyltransferase inhibitors, primary screen, biochemical, fluorescence polarization; recombinant PRMT1, activity-based probe fluorescence polarization; inhibition, % at 2.79 µM; 370,000 compounds, 1.3% hits; AID 652257, 2013;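 active = inhibition above about 21% made by adding two undisclosed values, limit read from the data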
Target sequence (Q99873 whole entry, looked up): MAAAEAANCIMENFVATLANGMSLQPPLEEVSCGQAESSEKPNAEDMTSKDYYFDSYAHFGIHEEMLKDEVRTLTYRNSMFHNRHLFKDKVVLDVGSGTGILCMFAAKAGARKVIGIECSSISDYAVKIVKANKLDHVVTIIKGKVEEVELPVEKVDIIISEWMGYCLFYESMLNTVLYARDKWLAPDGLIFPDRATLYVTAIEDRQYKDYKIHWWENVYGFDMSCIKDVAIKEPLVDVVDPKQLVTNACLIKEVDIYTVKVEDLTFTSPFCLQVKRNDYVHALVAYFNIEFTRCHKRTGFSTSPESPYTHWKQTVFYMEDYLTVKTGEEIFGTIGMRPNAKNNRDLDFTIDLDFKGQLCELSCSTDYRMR
TCR-CD3 inh – inhibitors of human TCR-CD3 interaction, primary screen, biochemical, fluorescence, TAMRA-labeled TCR probe | inhibition, % at 9.4 µM | AID 651800, 2012 | 360,000 compounds, 0.37% hits; in the data active = inhibition above about 19%;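 note: recombinant mutant TCR 2C K166C tagged with TAMRA read by polarization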
SIAE inh – human SIAE inhibitors, primary screen, biochemical, fluorescence polarization, FP-Rh probe, 1536-well HTS; SIAE FP-Rh probe binding; Sialate O-acetylesterase (Homo sapiens), Q9HAT2; 370,000 compounds, 0.69% hits; inhibition, % at 9.66 µM;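 active = inhibition above a cutoff: mean of compounds within the control limits plus 3 SD of those, cut at about 17% in these data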
rCAG binder – binders of r(CAG) RNA repeats, primary screen, biochemical, fluorescence | r(CAG) RNA repeat, TO-PRO-1 dye displacement fluorescence | inhibition, % at 3 µM | 370,000 compounds, 1.3% hits;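 active = inhibition above the plate cutoff, the mean of all test compounds on that plate plus 3 SD, cut at about 35% in these data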;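 note: higher means more dye released from RNA so lower well fluorescence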
ABHD4 inh – ABHD4 inhibitors, primary screen, biochemical, fluorescence polarization, mouse; (Lyso)-N-acylphosphatidylethanolamine lipase (Mus musculus), Q8VD66; purified mABHD4, FP-Rh probe fluorescence polarization; inhibition, % at 8.92 µM; 370,000 compounds, 0.54% hits; AID 720543, 2013;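 active = inhibition exceeding the mean over every tested compound plus 3 SD, cut at about 30% in these data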
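Assay system: mABHD4 protein; medium: HEPES pH 7.0, NaCl, Pluronic buffer; dosing: 8.92 µM, single dose; schedule: 45 min + 60 min at 25 °C; signal: FP readout, ex 525 nm / em 598 nm; read-out: normalized percent inhibition of probe labeling; repeats: single replicate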
Hits are given with their value; – = inactive; · = no result shown.

SMILES	PRMT1 inh	TCR-CD3 inh	SIAE inh	rCAG binder	ABHD4 inh
COc1ccc(/C(C)=N/NC(=O)c2nnn(-c3nonc3N)c2CN(C)c2ccccc2)cc1	–	–	–	–	–
O=C(O)c1ccc(-n2cccc2/C=C2/NC(=O)N(c3ccccc3)C2=O)cc1	–	24	–	–	–
C=CCOc1ccccc1C(=O)/C=C1/C(=O)Nc2ccccc21	23	–	–	–	–
COC(=O)[C@]12C[C@H](CC(=O)N3CCCCC3)C(=O)N(CCc3ccc(OC)c(OC)c3)C1=C[C@H](C1CCCC1)O[C@@H]2C	–	·	–	–	–
CC(C)(C)c1csc(NNC(=O)c2ccc(Br)cc2)n1	23	–	–	–	–
N=C1/C(=C/c2ccc(-c3cccc(C(=O)O)c3)o2)C(=O)N=C2SC=C(c3ccccc3)N12	–	–	–	81	–
Cc1c(Cl)cccc1NC(=O)CC1SCCNC1=O (stereo unspecified)	–	–	–	–	–
Cn1cccc1CC(=O)NN=C/C=C\c1ccco1	–	·	–	–	–
COc1ccccc1OC(=O)CCc1nc2ccccc2s1	22.4	–	–	–	–
CC(=O)N1CCCN(C(=O)CCn2nnc3ccccc32)CC1	–	·	–	–	–
O=C(CSc1nnc(SCc2ccc(Cl)cc2)s1)N/N=C/c1c[nH]c2ccccc12	–	–	–	–	–
CCCCCc1ccc(NC(=O)O[C@@H]2CC[C@@]34CCCN3C(=O)CCC[C@H]4C2)cc1	–	·	–	·	–
Cc1ccc(NC(=S)N(CCN(C)C)Cc2cccs2)c(C)c1	22	–	–	–	–
COc1ccc2c(c1)-c1nc(/N=C/c3c(O)ccc4ccccc34)sc1CC2	21.2	–	–	–	–
C=CCN1C(=O)[C@H](CC(=O)NCCCC)[C@@]2(C(=O)OCC)CCCC=C12	–	·	–	–	–
CCOC(=O)Cc1nnc(NC(=O)Nc2ccccc2)s1	–	–	–	35	–
CC(=O)Nc1ccc(C(CCCc2ccccc2)C2=CCCCC2)cc1 (stereo unspecified)	–	·	–	–	–
Cc1cccc(NS(=O)(=O)c2nnc(NC(=O)c3cccc(C)c3)s2)c1	–	–	–	–	–
Cc1[nH]n(-c2ccccc2)c(=O)c1-c1ccccc1	–	–	18.4	–	–
Cc1ccc(-c2c(NC(=O)c3ccc(F)cc3)nc3ncccn23)cc1	–	·	–	–	–
Cc1ccc(C2NC(=S)N3C(c4ccc(C)cc4)NC(=S)N23)cc1 (stereo unspecified)	22	–	–	–	–
COc1ccc(NC(=S)NNC(=S)Nc2cccc(C(F)(F)F)c2)cc1	–	–	31.1	–	–
Cc1ccc(C(=O)N(C)CCOc2ccccc2)cc1S(=O)(=O)N1CCOCC1	–	–	–	–	–
O=[N+]([O-])c1ccc(S(=O)(=O)Nc2ccc(-c3csc(-c4ccccc4)n3)cc2)cc1	–	–	–	79	–
Cc1cc(C(=O)OCCCN(C)C2CN(Cc3cn(Cc4ccccc4C(F)(F)F)nn3)S(=O)(=O)C2)no1 (stereo unspecified)	–	·	–	–	–
SMILES	PRMT1 inh	TCR-CD3 inh	SIAE inh	rCAG binder	ABHD4 inh
Cc1nc2cc3nc(C)sc3cc2s1	21.8	–	–	–	–
O=C1OC(c2ccccc2)Sc2ccccc21 (stereo unspecified)	–	–	–	–	–
O=C(CSc1cccc[n+]1[O-])Nc1cc2c(cc1Cl)C(=O)c1ccccc1C2=O	23.3	–	–	–	–
CC(C)(C)C(=O)Nc1ccc(Sc2ccc([N+](=O)[O-])cc2)cc1	–	–	–	–	–
COc1ccc(Nc2nnc(-c3ccc4c(c3)OCO4)o2)cc1	23.7	–	–	–	–
CC1(C(=O)NS(=O)(=O)c2cccc(OC(F)F)c2)CCN1C(=O)C/C=C/c1ccccc1 (stereo unspecified)	–	–	–	–	–
COc1ccc2c(c1)-c1nc(/N=C/c3ccc(O)cc3)sc1CC2	36.4	–	–	–	–
NC(=O)c1csc(-c2ccncc2)n1	–	–	–	–	–
O=[N+]([O-])c1ccc(-c2ccc(/C=N/c3c(-c4ccco4)nc4ccccn34)o2)cc1	22.9	–	–	–	–
COc1ccc(/C=C/C(=O)c2ccc(O)cc2)cc1COc1ccc(F)cc1	–	–	–	–	–
COc1ccc(-c2cc(-c3ccc(O)cc3)nc(N)c2C#N)cc1OC	–	–	–	–	–
O=C(Sc1n[nH]c(=O)[nH]c1=O)c1ccccc1	88	–	–	–	–
COc1ccc(-c2coc3cc(OC(C)=O)ccc3c2=S)cc1	22	–	–	–	–
O=C1CCC[C@H]2Cc3nc4cc5c(cc4cc3C[C@]23CCCN13)OCO5	–	·	–	·	–
O=C(Nc1sc2c(c1C(=O)O)CCCC2)c1cccc(Cl)c1	–	–	–	84.4	–
O=C(NNS(=O)(=O)c1ccc(Cl)cc1)c1ccc(S(=O)(=O)N2CCCCC2)cc1	–	–	–	–	–
O=C1NCCCC2c3c(cc(Br)c(O)c3Br)OC12N1CCCCC1 (stereo unspecified)	79.0	–	–	–	–
COC(=O)C[C@H]1CC[C@@H]2[C@@H](COc3ccc(NC(=O)c4ccno4)cc3C(=O)N2C)O1	–	·	–	–	–
Cc1ccccc1CN1CCCCC(NC(=O)Nc2ccccc2-c2ccccc2)C1=O (stereo unspecified)	–	·	–	–	–
Fc1cccc2sc(Nc3nc4cc5c(cc4s3)OCCO5)nc12	–	–	–	–	–
COc1ccc(S[C@]2(C(=O)N3CCN(C(C)=O)CC3)CC(=O)N(C(=O)Nc3ccc(C)c(Cl)c3)[C@@H]2c2ccc(OC)cc2)cc1	–	·	–	–	–
c1ccc(-c2nnc3n2N=C(c2ccc4ccccc4c2)CS3)cc1	–	·	–	–	–
O=C(NCc1ccccc1)C(c1ccc(-c2ccccc2)cc1)n1c(=O)c(-c2ccco2)nc2ccccc21 (stereo unspecified)	–	–	–	–	–
O=S(=O)(CC1NCCc2ccccc21)NCc1ccccc1 (stereo unspecified)	–	·	–	–	–
CCOC(=O)c1ccc(NC(=O)NC2CC3CCC(C2)N3Cc2nnnn2Cc2ccco2)cc1 (stereo unspecified)	23.3	–	–	–	–
SMILES	PRMT1 inh	TCR-CD3 inh	SIAE inh	rCAG binder	ABHD4 inh
Cc1ccc2sc(C)[n+](CCCS(=O)(=O)[O-])c2c1	38	–	–	–	–
Cn1c(SCC(=O)N/N=C/C=C/c2ccco2)nc2ccccc21	24.3	–	–	–	–
S=C(Nc1ccc(Cl)cc1)OC1CCC12CCC(c1ccccc1)CC2 (stereo unspecified)	–	·	–	–	–
O=C(/C=C/c1ccco1)NC(=S)Nc1ccccc1O	21.3	–	–	–	–
CCC1C2CN(C(C)=O)CC=C2C(C#N)=C(N)C1(C#N)C#N (stereo unspecified)	–	–	–	–	–
CCOc1ccc(-n2ccc(=O)c(C(=O)Nc3ccc(S(=O)(=O)Nc4nccs4)cc3)n2)cc1	–	–	–	68.1	–
Cc1sc2ncn(CC(=O)NCc3ccco3)c(=O)c2c1-c1ccc(F)cc1	24	–	–	–	–
FC(F)(F)c1ccc2nc(CNc3nc(N4CCOCC4)nc4c3ncn4-c3ccsc3)[nH]c2c1	–	·	–	·	–
Cc1ccc2c(c1)sc(C)[n+]2CCCS(=O)(=O)[O-]	62	–	–	–	–
